The source of these data is ChEMBL document CHEMBL1149590, “Synthesis and evaluation of homo-bivalent GnRHR ligands” (Bioorg Med Chem, 2007).

Some results are limits rather than exact numbers.

Experiment [1] has as its target T1, Gonadotropin-releasing hormone receptor (Homo sapiens, UniProt P30968).
T1 sequence (P30968 whole entry): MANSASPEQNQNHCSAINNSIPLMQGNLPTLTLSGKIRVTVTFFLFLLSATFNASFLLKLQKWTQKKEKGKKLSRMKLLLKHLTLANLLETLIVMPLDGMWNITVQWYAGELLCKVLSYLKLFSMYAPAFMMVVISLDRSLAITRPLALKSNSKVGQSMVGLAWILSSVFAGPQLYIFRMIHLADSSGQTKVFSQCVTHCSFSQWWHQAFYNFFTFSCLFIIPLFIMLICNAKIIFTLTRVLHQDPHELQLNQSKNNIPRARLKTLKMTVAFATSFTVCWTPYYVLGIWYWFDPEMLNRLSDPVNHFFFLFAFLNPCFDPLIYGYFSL
As to the kind of experiment: Antagonist activity at human GnRHR expressed in CHO cells after 30 mins by luciferase reporter gene assay. The format is functional, cell-based. In general terms: A reporter such as luciferase makes a cellular process visible.

For experiment [2], the target named is T2, Gonadotropin-releasing hormone receptor (Homo sapiens) (UniProt P30968).
T2 sequence (whole entry): T1 sequence (P30968 whole entry)
Description: Displacement of [125I]triptorelin from human GnRHR expressed in CHO cells at 1 uM. The format is cell-based. Put shortly:
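Single-point displacement at 1 μM test compound. CHO membranes bearing wild-type human GnRHR (20 µg protein) incubated 45 min at 22 °C with [125I]triptorelin (30,000 cpm) in Tris-HCl pH 7.4 containing MgCl2 and BSA. Nonspecific binding taken with 1 µM ganirelix, total binding with buffer. Bound radioligand recovered by filtration and gamma-counted; percent displacement reported.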

Experiment [3] addresses T1, Gonadotropin-releasing hormone receptor. As to the kind of experiment: Displacement of [125I]triptorelin from human GnRHR expressed in CHO cells. The format is cell-based. The essentials: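 Membranes from CHO cells expressing wild-type human GnRHR (20 µg protein) incubated with [125I]triptorelin (30,000 cpm) and five competitor concentrations in 50 mM Tris-HCl pH 7.4, 2 mM MgCl2, 0.1% BSA, 45 min at 22 °C. Nonspecific binding defined with 1 µM ganirelix. Filtration, gamma counting. Ki from IC50 via Cheng-Prusoff (Kd 1.1 nM); at least three experiments in duplicate.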
In general terms: In a radioligand displacement assay an active substance lowers the binding of a labelled ligand.

For orientation: IC50 means the concentration that inhibits the measured activity by half. Higher therefore signals weaker potency. `CCOC(=O)c1cn(Cc2c(F)cccc2F)c2nc(-c3ccc(NC(=O)NCc4cn(CCOCCOCCOCCN=[N+]=[N-])nn4)cc3)c(CN(C)Cc3ccccc3)n2c1=O`: the 50% inhibitory concentration (IC50) in experiment [1] was 3.02 µM. This molecule came in with an Activity in experiment [2] of 84%.
For `CCOC(=O)c1cn(Cc2c(F)cccc2F)c2nc(-c3ccc(NC(=O)NCc4cn(CCOCCOCCOCCOCCN=[N+]=[N-])nn4)cc3)c(CN(C)Cc3ccccc3)n2c1=O`, in that order: 0.676 µM and 90%.
For `CCOC(=O)c1cn(Cc2c(F)cccc2F)c2nc(-c3ccc(NC(=O)NCc4cn(CCN=[N+]=[N-])nn4)cc3)c(CN(C)Cc3ccccc3)n2c1=O`, in that order: 2.57 µM and 76%.
By Ki is commonly meant the dissociation constant of the complex between target and ligand, obtained from inhibition or displacement. A lower Ki goes with higher affinity. Consider `CCNC(=O)Nc1ccc(-c2nc3n(Cc4c(F)cccc4F)cc(C(=O)OCC)c(=O)n3c2CN(CC(=O)NCc2cn(CCOCCOCCOCCOCCn3cc(CNC(=O)CN(Cc4ccccc4)Cc4c(-c5ccc(NC(=O)NCC)cc5)nc5n(Cc6c(F)cccc6F)cc(C(=O)OCC)c(=O)n45)nn3)nn2)Cc2ccccc2)cc1`, for which, in experiment [1], the IC50 is 0.309 µM. The molecule also had a Ki in experiment [3] of 0.195 µM. For the same molecule, the Activity in experiment [2] is 89%.
In experiment [1], `CCOC(=O)c1cn(Cc2c(F)cccc2F)c2nc(-c3ccc(NC(=O)NCc4cn(CCOCCn5cc(CNC(=O)Nc6ccc(-c7nc8n(Cc9c(F)cccc9F)cc(C(=O)OCC)c(=O)n8c7CN(C)Cc7ccccc7)cc6)nn5)nn4)cc3)c(CN(C)Cc3ccccc3)n2c1=O` showed an IC50 of 3.16 µM. In addition, the Activity in experiment [2] was found to be 88%.
On to `CCNC(=O)Nc1ccc(-c2nc3n(Cc4c(F)cccc4F)cc(C(=O)NCc4cn(CCOCCOCCOCCOCCN=[N+]=[N-])nn4)c(=O)n3c2CN(C)Cc2ccccc2)cc1`, for which, in experiment [1], the IC50 is > 10 µM. The molecule also registered an Activity in experiment [2] of 70%.
In the case of `CCNC(=O)Nc1ccc(-c2nc3n(Cc4c(F)cccc4F)cc(C(=O)OCC)c(=O)n3c2CN(CC(=O)NCc2cn(CCOCCOCCOCCOCCN=[N+]=[N-])nn2)Cc2ccccc2)cc1`, inhibition in experiment [1] was half-maximal at 0.832 µM (IC50). In experiment [2], the Activity was 78%.
For `CCOC(=O)c1cn(Cc2c(F)cccc2F)c2nc(-c3ccc(NC(=O)NCc4cn(CCn5cc(CNC(=O)Nc6ccc(-c7nc8n(Cc9c(F)cccc9F)cc(C(=O)OCC)c(=O)n8c7CN(C)Cc7ccccc7)cc6)nn5)nn4)cc3)c(CN(C)Cc3ccccc3)n2c1=O`, in that order: 1.91 µM and 68%.
`CCOC(=O)c1cn(Cc2c(F)cccc2F)c2nc(-c3ccc(NC(=O)NCc4cn(CCOCCOCCOCCOCCn5cc(CNC(=O)Nc6ccc(-c7nc8n(Cc9c(F)cccc9F)cc(C(=O)OCC)c(=O)n8c7CN(C)Cc7ccccc7)cc6)nn5)nn4)cc3)c(CN(C)Cc3ccccc3)n2c1=O` had an IC50 in experiment [1] of 1.35 µM. Moreover, the Activity in experiment [2] is 89%.
For `CCNC(=O)Nc1ccc(-c2nc3n(Cc4c(F)cccc4F)cc(C(=O)NCc4cn(CCOCCOCCOCCN=[N+]=[N-])nn4)c(=O)n3c2CN(C)Cc2ccccc2)cc1`, in that order: > 10 µM and 69%.
Molecule `CCNC(=O)Nc1ccc(-c2nc3n(Cc4c(F)cccc4F)cc(C(=O)OCC)c(=O)n3c2CN(CC(=O)NCc2cn(CCN=[N+]=[N-])nn2)Cc2ccccc2)cc1` showed an IC50 in experiment [1] of 0.724 µM. In experiment [2], this molecule showed an Activity of 74%.
For `CCNC(=O)Nc1ccc(-c2nc3n(Cc4c(F)cccc4F)cc(C(=O)OCC)c(=O)n3c2CN(CC(=O)NCc2cn(CCOCCN=[N+]=[N-])nn2)Cc2ccccc2)cc1`, in that order: 0.525 µM and 66%.
For `CCNC(=O)Nc1ccc(-c2nc3n(Cc4c(F)cccc4F)cc(C(=O)NCc4cn(CCN=[N+]=[N-])nn4)c(=O)n3c2CN(C)Cc2ccccc2)cc1`, in that order: > 10 µM and 78%.
Consider `CCNC(=O)Nc1ccc(-c2nc3n(Cc4c(F)cccc4F)cc(C(=O)OCC)c(=O)n3c2CN(CC(=O)NCc2cn(CCOCCn3cc(CNC(=O)CN(Cc4ccccc4)Cc4c(-c5ccc(NC(=O)NCC)cc5)nc5n(Cc6c(F)cccc6F)cc(C(=O)OCC)c(=O)n45)nn3)nn2)Cc2ccccc2)cc1`, for which the IC50 in experiment [1] is 1.55 µM. In experiment [2], this molecule gave an Activity of 71%.
In the case of `CCOC(=O)c1cn(Cc2c(F)cccc2F)c2nc(-c3ccc(NC(=O)NCc4cn(CCOCCN=[N+]=[N-])nn4)cc3)c(CN(C)Cc3ccccc3)n2c1=O`, in experiment [1], half-maximal inhibition (IC50) required 3.63 µM. The Activity in experiment [2] amounted to 85%.
For `CCOC(=O)c1cn(Cc2c(F)cccc2F)c2nc(-c3ccc(NC(=O)NCc4cn(CCOCCOCCN=[N+]=[N-])nn4)cc3)c(CN(C)Cc3ccccc3)n2c1=O`, in that order: 2.4 µM and 84%.
For `CCNC(=O)Nc1ccc(-c2nc3n(Cc4c(F)cccc4F)cc(C(=O)OCC)c(=O)n3c2CN(CC(=O)NCc2cn(CCn3cc(CNC(=O)CN(Cc4ccccc4)Cc4c(-c5ccc(NC(=O)NCC)cc5)nc5n(Cc6c(F)cccc6F)cc(C(=O)OCC)c(=O)n45)nn3)nn2)Cc2ccccc2)cc1`, in that order: 1.91 µM and 65%.
In experiment [1], `CCNC(=O)Nc1ccc(-c2nc3n(Cc4c(F)cccc4F)cc(C(=O)OCC)c(=O)n3c2CN(CC(=O)NCc2cn(CCOCCOCCOCCN=[N+]=[N-])nn2)Cc2ccccc2)cc1` had an IC50 of 0.724 µM. In addition, in experiment [2], the Activity is 76%.
For `CCNC(=O)Nc1ccc(-c2nc3n(Cc4c(F)cccc4F)cc(C(=O)OCC)c(=O)n3c2CN(CC(=O)NCc2cn(CCOCCOCCN=[N+]=[N-])nn2)Cc2ccccc2)cc1`, in that order: 0.468 µM and 83%.
For `CCNC(=O)Nc1ccc(-c2nc3n(Cc4c(F)cccc4F)cc(C(=O)NCc4cn(CCn5cc(CNC(=O)c6cn(Cc7c(F)cccc7F)c7nc(-c8ccc(NC(=O)NCC)cc8)c(CN(C)Cc8ccccc8)n7c6=O)nn5)nn4)c(=O)n3c2CN(C)Cc2ccccc2)cc1`, in that order: > 10 µM and 26%.
For `CCNC(=O)Nc1ccc(-c2nc3n(Cc4c(F)cccc4F)cc(C(=O)NCc4cn(CCOCCn5cc(CNC(=O)c6cn(Cc7c(F)cccc7F)c7nc(-c8ccc(NC(=O)NCC)cc8)c(CN(C)Cc8ccccc8)n7c6=O)nn5)nn4)c(=O)n3c2CN(C)Cc2ccccc2)cc1`, the IC50 in experiment [1] was > 10 µM. The molecule also displayed an Activity in experiment [2] of 64%.
For the molecule `CCNC(=O)Nc1ccc(-c2nc3n(Cc4c(F)cccc4F)cc(C(=O)NCc4cn(CCOCCOCCOCCOCCn5cc(CNC(=O)c6cn(Cc7c(F)cccc7F)c7nc(-c8ccc(NC(=O)NCC)cc8)c(CN(C)Cc8ccccc8)n7c6=O)nn5)nn4)c(=O)n3c2CN(C)Cc2ccccc2)cc1`, the 50% inhibitory concentration (IC50) in experiment [1] was > 10 µM. In experiment [2], the Activity was found to be 85%.
`CCNC(=O)Nc1ccc(-c2nc3n(Cc4c(F)cccc4F)cc(C(=O)NCc4cn(CCOCCOCCOCCn5cc(CNC(=O)c6cn(Cc7c(F)cccc7F)c7nc(-c8ccc(NC(=O)NCC)cc8)c(CN(C)Cc8ccccc8)n7c6=O)nn5)nn4)c(=O)n3c2CN(C)Cc2ccccc2)cc1`: the IC50 in experiment [1] was > 10 µM. The molecule further had an Activity in experiment [2] of 86%.
For `CCNC(=O)Nc1ccc(-c2nc3n(Cc4c(F)cccc4F)cc(C(=O)NCc4cn(CCOCCOCCN=[N+]=[N-])nn4)c(=O)n3c2CN(C)Cc2ccccc2)cc1`, in that order: > 10 µM and 81%.
For `CCNC(=O)Nc1ccc(-c2nc3n(Cc4c(F)cccc4F)cc(C(=O)NCc4cn(CCOCCN=[N+]=[N-])nn4)c(=O)n3c2CN(C)Cc2ccccc2)cc1`, in that order: > 10 µM and 68%.
